The text below walks through data of ChEMBL document CHEMBL5625229 (Eur J Med Chem, 2023).

The nature of data set [1]: Efflux ratio of apparent permeability across basal to apical membrane over apical to basal membrane in human Caco-2 cells at 100 uM incubated fro 120 mins by spectroscopy. The format is ADME, cell-based. The method in brief: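 Caco-2 grown 21 days on Transwell filters, with TEER checked daily (above 1000 Ω taken as optimal). Washed in HBSS and equilibrated 30 min at 37 °C, then compound at 100 µM added to the donor side (apical or basolateral), with fresh HBSS on the receiver side, for 120 min at 37 °C. Acceptor concentration by UV spectroscopy gives Papp (nm/s). Ratio = Papp BA/AB, three experiments in duplicate.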
On the technique in general: Caco-2 cells form a polarised layer with tight junctions and transporters.

Data set [2] deals with Multidrug resistance-associated protein 1 (Homo sapiens, UniProt P33527). Description: Inhibition of MRP1 (unknown origin) overexpressed in MDCK cells using Calcein-AM as substrate preincubated for 30 mins followed by substrate addition measured after 30 mins by fluorescence based assay. Format: cell-based. The method in brief:
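MDCK-MRP1 cells, 30 000/well, grown overnight, then treated with compound (final 0.01 nM–100 µM, lower for very potent ones) in medium for 30 min at 37 °C. Calcein-AM added at 2.5 µM final for 30 min, then three ice-cold PBS washes. Fluorescence read at 485/535 nm against untreated cells. EC50 from fluorescence increase versus log dose, mean ± SEM of three experiments in duplicate.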

For data set [3], the target named is T1, Broad substrate specificity ATP-binding cassette transporter ABCG2 (Homo sapiens, UniProt Q9UNQ0).
T1 sequence (Q9UNQ0 whole entry): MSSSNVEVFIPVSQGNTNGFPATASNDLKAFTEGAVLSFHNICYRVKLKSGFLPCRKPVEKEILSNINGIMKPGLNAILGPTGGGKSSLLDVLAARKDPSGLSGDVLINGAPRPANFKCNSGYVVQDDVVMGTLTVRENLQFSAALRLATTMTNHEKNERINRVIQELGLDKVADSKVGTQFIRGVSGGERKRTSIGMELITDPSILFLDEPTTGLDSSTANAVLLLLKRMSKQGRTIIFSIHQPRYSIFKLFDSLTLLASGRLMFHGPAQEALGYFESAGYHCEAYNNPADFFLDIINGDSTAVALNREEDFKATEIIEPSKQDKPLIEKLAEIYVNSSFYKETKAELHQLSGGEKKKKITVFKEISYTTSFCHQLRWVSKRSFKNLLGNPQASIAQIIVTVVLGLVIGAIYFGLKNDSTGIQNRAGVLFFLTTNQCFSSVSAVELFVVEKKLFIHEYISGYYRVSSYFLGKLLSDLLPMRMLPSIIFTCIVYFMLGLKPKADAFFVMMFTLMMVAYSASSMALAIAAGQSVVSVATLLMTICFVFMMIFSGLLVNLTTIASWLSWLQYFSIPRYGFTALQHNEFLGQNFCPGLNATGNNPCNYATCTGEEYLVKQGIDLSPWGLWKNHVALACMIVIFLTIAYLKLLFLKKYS
The data set can be described thus: Inhibition of BCRP (unknown origin) overexpressed in MDCK cells using Hoechst 33342 as substrate preincubated for 30 mins followed by substrate addition measured after 30 mins by fluorescence based assay. The format is cell-based.

A short description of data set [4]: Antiproliferative activity against doxorubicin-resistant human HT-29 cells at 1 to 10 uM incubated for 48 hrs relative to control. Format: functional, doxorubicin-resistant human HT-29 cell. The following applies: dose 1-10 µM. In a few lines: (§1)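 Compound alone (1 μM and 10 μM), 48 h, on HT29 or on HT29/DX (the latter kept in 100 nM doxorubicin to hold resistance). Cells seeded 10 000/well, compound added after 24 h. Viability by MTT (0.5 mg/mL, 3–4 h), formazan in DMSO/EtOH 1:1, absorbance 570/630 nm. Three independent experiments in duplicate.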

The target of data set [5] is ATP-dependent translocase ABCB1 (Homo sapiens, UniProt P08183). The data set can be described thus: Inhibition of MDR1 (unknown origin) overexpressed in MDCK cells using Calcein-AM as substrate preincubated for 30 mins followed by substrate addition measured after 30 mins by fluorescence based assay. Format: cell-based.
Chain of ATP-dependent translocase ABCB1 (P08183 whole entry): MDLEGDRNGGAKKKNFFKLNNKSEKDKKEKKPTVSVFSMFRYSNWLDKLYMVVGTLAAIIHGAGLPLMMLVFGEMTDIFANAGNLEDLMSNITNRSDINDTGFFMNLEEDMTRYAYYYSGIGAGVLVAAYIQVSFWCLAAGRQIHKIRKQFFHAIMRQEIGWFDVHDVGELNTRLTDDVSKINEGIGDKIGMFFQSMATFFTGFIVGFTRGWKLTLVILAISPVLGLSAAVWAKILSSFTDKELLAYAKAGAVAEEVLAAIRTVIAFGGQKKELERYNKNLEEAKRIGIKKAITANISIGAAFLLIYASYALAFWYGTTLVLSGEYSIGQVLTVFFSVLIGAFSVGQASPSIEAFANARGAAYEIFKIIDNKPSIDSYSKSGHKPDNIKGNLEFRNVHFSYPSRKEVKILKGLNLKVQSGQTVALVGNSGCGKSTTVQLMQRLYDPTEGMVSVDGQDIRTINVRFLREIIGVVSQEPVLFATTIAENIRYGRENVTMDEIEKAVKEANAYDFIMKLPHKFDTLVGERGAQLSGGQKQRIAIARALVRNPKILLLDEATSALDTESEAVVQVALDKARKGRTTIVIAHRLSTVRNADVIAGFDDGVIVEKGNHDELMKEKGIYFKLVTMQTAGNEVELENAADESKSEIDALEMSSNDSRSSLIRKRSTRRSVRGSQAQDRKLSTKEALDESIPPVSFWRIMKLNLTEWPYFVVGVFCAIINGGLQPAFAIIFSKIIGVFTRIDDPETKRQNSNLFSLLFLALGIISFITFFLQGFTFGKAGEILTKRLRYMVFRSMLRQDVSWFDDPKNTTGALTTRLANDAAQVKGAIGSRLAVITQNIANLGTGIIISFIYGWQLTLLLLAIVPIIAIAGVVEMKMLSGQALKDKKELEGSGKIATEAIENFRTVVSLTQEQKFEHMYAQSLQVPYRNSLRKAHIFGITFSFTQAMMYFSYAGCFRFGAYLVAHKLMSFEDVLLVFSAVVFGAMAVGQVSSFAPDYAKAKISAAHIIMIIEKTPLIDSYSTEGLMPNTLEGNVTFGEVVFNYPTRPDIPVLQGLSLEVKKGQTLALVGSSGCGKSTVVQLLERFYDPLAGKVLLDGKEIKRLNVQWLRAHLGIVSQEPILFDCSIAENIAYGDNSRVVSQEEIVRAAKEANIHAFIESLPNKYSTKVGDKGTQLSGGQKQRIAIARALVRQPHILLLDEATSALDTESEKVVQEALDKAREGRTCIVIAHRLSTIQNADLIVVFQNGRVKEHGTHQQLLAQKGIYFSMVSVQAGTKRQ
The next data set deals with HT-29. Description: Antiproliferative activity against human HT-29 cells at 1 to 10 uM incubated for 48 hrs relative to control. Format: functional. The following applies: dose 1-10 µM. In a few lines: as §1
A short description of data set [6]: Potentiation of DOX-induced cytotoxicity against doxorubicin-resistant human HT-29 cells assessed as reduction in cell viability at 10 uM incubated for 48 hrs relative to control. Format: functional, doxorubicin-resistant human HT-29 cell. The method in brief:
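HT29/DX cells (10 000/well) were given compound at 1 or 10 µM together with 5 µM doxorubicin 24 h after seeding. After 48 h, viability by MTT (0.5 mg/mL, 3–4 h, 37 °C), read at 570/630 nm against untreated cells. Three independent experiments, technical duplicates; one-way ANOVA.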

A word on the efflux ratio: it is a quotient of directional permeabilities that is used to spot active efflux. For orientation: EC50 means the concentration that produces a half-maximal response.

Chain of Multidrug resistance-associated protein 1 (P33527 whole entry): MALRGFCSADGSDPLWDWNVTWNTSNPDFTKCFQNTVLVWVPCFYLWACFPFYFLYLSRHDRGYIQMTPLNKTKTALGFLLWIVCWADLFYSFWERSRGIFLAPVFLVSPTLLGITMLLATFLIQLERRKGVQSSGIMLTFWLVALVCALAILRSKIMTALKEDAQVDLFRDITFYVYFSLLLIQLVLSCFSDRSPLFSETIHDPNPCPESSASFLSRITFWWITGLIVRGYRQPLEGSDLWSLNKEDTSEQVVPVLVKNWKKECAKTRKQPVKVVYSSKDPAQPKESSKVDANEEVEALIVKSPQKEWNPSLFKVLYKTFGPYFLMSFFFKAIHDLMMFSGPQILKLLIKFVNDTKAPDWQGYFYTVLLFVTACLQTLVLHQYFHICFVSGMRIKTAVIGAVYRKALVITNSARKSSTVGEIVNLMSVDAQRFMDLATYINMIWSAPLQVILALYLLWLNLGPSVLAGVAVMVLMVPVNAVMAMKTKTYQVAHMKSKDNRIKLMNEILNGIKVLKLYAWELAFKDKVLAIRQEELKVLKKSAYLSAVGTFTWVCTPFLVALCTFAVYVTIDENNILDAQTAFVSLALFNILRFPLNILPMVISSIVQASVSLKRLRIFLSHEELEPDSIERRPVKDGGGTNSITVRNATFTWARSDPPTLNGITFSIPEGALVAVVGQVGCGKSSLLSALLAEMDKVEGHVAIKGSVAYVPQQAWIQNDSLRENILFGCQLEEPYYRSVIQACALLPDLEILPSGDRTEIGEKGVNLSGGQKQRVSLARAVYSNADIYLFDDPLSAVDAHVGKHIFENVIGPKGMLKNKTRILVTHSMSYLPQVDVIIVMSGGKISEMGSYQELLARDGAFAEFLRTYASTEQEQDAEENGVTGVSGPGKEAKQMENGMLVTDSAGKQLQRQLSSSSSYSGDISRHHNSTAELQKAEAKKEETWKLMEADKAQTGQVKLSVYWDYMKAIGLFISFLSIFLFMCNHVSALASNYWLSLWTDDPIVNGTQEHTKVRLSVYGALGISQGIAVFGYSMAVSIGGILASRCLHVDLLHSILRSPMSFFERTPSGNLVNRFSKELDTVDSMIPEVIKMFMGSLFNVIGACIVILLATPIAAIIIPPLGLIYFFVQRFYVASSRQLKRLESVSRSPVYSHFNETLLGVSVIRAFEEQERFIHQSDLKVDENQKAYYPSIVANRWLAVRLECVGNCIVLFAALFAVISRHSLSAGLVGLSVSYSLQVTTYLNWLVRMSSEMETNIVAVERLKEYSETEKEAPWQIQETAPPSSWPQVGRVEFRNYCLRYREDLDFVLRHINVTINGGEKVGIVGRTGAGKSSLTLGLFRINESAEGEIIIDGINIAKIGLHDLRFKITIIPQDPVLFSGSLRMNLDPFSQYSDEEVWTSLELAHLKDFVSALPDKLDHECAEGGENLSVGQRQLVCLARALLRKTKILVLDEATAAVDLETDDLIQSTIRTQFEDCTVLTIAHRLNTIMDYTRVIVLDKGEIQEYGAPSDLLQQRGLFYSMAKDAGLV

`COc1cc2c(cc1OC)CN(CCc1ccc(NC(=O)c3cc(OC)c(OC)cc3NC(=O)c3cnc4ccccc4c3)cc1)CC2`: the efflux ratio at 2 h, 100 µM in data set [1] was found to be 22.

For the compound `COc1cc2c(cc1OC)CN(CCc1ccc(NC(=O)c3cccc4c(=O)c5cccc(OC)c5[nH]c34)cc1)CC2`, the EC50 in data set [2] was over 100 µM.

On to `COc1cc2c(cc1OC)CN(CCc1ccc(-c3nnc(-c4c(OC)cccc4OC)o3)cc1)CC2`, for which the EC50 in data set [2] and in data set [3] was over 100 µM in each case.

As for `COc1cc2c(cc1OC)CN(CCc1ccc(-c3nnc(/C=C/c4cc(OC)c(OC)c(OC)c4)o3)cc1)CC2`, the EC50 in data set [2] was over 100 µM.

As for `COc1cc2c(cc1OC)CN(CCc1ccc(-c3nnc(-c4c(OC)c(OC)cc5ccccc45)o3)cc1)CC2`, the Activity (in data set [4]; with HT-29) was about 10% each time. In addition, the values for the EC50 in data set [5], in data set [2] and in data set [3] were 0.046 µM, over 100 µM and over 100 µM, respectively. Besides, the efflux ratio at 2 h, 100 µM in data set [1] was 9.7.

On to `COc1cc2c(cc1OC)CN(CCc1ccc(-c3nnc(-c4cccc(OC)c4OC)o3)cc1)CC2`, for which the Activity (in data set [4]; in the data set on HT-29) was about 10% in each case. The EC50 was 0.4 µM in data set [5], over 100 µM in data set [2] and over 100 µM in data set [3]. The efflux ratio at 2 h, 100 µM in data set [1] is 6.8.

With `COc1cc2c(cc1OC)CN(CCc1ccc(-n3nnnc3/C=C/c3cc(OC)c(OC)c(OC)c3)cc1)CC2`, the concentration giving a half-maximal response (EC50) in data set [5] is 5.27 µM; in data set [2] it was over 100 µM.

Take `COc1cc2c(cc1OC)CN(CCc1ccc(-n3nnc(-c4ccc(OC)c(OC)c4OC)n3)cc1)CC2`: the EC50 in data set [5] was 0.55 µM; in data set [2], over 100 µM.

For `COc1cc2c(cc1OC)CN(CCc1ccc(-n3nnnc3-c3cc(OC)c(OC)c(OC)c3)cc1)CC2`, the EC50 was 0.63 µM in data set [5] and 4.33 µM in data set [2].

For the compound `COc1cc2c(cc1OC)CN(CCc1ccc(-n3nnnc3-c3c(OC)ccc4ccccc34)cc1)CC2`, the EC50 in data set [5] is 0.75 µM; in data set [2], over 100 µM.

For the compound `COc1cc2c(cc1OC)CN(CCc1ccc(-n3nnc(-c4c(OC)ccc5ccccc45)n3)cc1)CC2`, the Activity (in data set [4]; in the data set on HT-29) was about 10% in each case. The EC50 in data set [5] is 0.09 µM; in data set [2], over 100 µM; in data set [3], over 100 µM. Further, the efflux ratio at 2 h, 100 µM in data set [1] stood at 4.5.

In the case of `COc1cc2c(cc1OC)CN(CCc1ccc(-n3nnc(/C=C/c4cc(OC)c(OC)c(OC)c4)n3)cc1)CC2`, the Activity (in data set [4]; in the data set with HT-29) was about 10% throughout. Further, the results for the EC50 in data set [5], in data set [2] and in data set [3] were 0.012 µM, over 100 µM and 53.6 µM, respectively. In addition, the efflux ratio at 2 h, 100 µM in data set [1] was 5.4.

For the compound `COc1cc2c(cc1OC)CN(CCc1ccc(-c3nnc(-c4cc(OC)c(OC)c(OC)c4)o3)cc1)CC2`, the EC50 in data set [5] was 0.071 µM; in data set [2] it was over 100 µM.

Turning to `COc1cc2c(cc1OC)CN(CCc1ccc(-c3nnc(-c4ccc(OC)c(OC)c4OC)o3)cc1)CC2`, the Activity (in data set [4]; in the data set with HT-29) was about 10% in each case. Besides, the EC50 was 0.44 µM in data set [5], over 100 µM in data set [2] and over 100 µM in data set [3]. Further, the efflux ratio at 2 h, 100 µM in data set [1] was 6.5.

For the compound `COc1cc2c(cc1OC)CN(CCc1ccc(-n3nnnc3-c3c(OC)c(OC)cc4ccccc34)cc1)CC2`, the figures for the EC50 in data set [5], in data set [2] and in data set [3] were 1.06 µM, over 100 µM and over 100 µM, respectively. Also, in data set [1], the efflux ratio at 2 h, 100 µM was found to be 3.3.

Turning to `COc1cc2c(cc1OC)CN(CCc1ccc(-n3nnc(-c4c(OC)c(OC)cc5ccccc45)n3)cc1)CC2`, the EC50 in data set [5] was 0.26 µM; in data set [2], over 100 µM.

For the compound `COc1cc2c(cc1OC)CN(CCc1ccc(-n3nnnc3-c3ccccc3OC)cc1)CC2`, the values for the EC50 in data set [5] and in data set [2] were 0.95 µM and over 100 µM, respectively.

Consider `COc1cc2c(cc1OC)CN(CCc1ccc(-n3nnc(-c4ccccc4OC)n3)cc1)CC2`, for which the EC50 is 0.082 µM in data set [5] and over 100 µM in data set [2].

As to `COc1cc2c(cc1OC)CN(CCc1ccc(-n3nnc(-c4cccc(OC)c4OC)n3)cc1)CC2`, the EC50 in data set [5] was 0.14 µM; in data set [2], over 100 µM.

`COc1cc2c(cc1OC)CN(CCc1ccc(-n3nnc(-c4c(OC)cccc4OC)n3)cc1)CC2`: the EC50 in data set [2] is over 100 µM.

With `COc1cc2c(cc1OC)CN(CCc1ccc(-n3nnnc3-c3ccc(OC)c(OC)c3OC)cc1)CC2`, the EC50 in data set [5] is 0.75 µM; in data set [2], 7.49 µM.

With `COc1cc2c(cc1OC)CN(CCc1ccc(-c3nnc(-c4ccccc4OC)o3)cc1)CC2`, the results for the Activity (in data set [6]; in data set [4]; with HT-29) were 64.3%, about 10% and about 10%, respectively. Besides, the results for the EC50 in data set [5], in data set [2] and in data set [3] were 0.019 µM, over 100 µM and over 100 µM, respectively. For the same compound, in data set [1], the efflux ratio at 2 h, 100 µM was found to be 6.3.

On to `COc1cc2c(cc1OC)CN(CCc1ccc(-c3nnc(-c4c(OC)ccc5ccccc45)o3)cc1)CC2`, for which the EC50 in data set [2] and in data set [3] was over 100 µM in each case.

On to `COc1cc2c(cc1OC)CN(CCc1ccc(-n3nnc(-c4cc(OC)c(OC)c(OC)c4)n3)cc1)CC2`, for which the EC50 in data set [5] was 0.26 µM; in data set [2], over 100 µM.
